# Measured values: ChEMBL document CHEMBL4138227, “Identification of an oxime-containing C-glucosylarene as a potential inhibitor of sodium-dependent glucose co-transporter 2” (Eur J Med Chem, 2018)
# pEC50: −log10 of the molar value.
# Columns and labels:
# [1] = target: T1, Sodium/glucose cotransporter 2 (Homo sapiens, UniProt P31639); assay: Inhibition of human SGLT2 expressed in CHO cells assessed as reduction in [14C]AMG uptake after 1 hr by microbeta counting method; type: cell-based
# T1 sequence (P31639 whole entry): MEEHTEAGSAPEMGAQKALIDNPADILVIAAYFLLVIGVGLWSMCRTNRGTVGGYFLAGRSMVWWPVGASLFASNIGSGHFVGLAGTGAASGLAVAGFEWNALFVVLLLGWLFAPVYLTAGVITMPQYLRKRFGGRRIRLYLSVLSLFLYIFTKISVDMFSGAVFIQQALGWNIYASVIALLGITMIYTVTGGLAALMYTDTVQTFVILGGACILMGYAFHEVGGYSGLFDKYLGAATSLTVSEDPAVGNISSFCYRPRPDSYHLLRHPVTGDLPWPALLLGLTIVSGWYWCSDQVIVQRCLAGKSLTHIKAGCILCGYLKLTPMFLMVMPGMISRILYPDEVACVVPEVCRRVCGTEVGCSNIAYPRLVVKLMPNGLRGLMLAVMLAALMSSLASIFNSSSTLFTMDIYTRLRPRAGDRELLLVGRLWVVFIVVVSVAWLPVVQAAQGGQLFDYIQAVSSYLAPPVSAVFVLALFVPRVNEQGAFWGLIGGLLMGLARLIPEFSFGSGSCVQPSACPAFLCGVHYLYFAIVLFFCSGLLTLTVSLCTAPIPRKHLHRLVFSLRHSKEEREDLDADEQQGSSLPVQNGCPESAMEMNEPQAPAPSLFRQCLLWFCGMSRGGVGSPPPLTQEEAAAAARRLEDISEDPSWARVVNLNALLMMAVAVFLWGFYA
# Method in brief: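 CHO cells stably expressing human SGLT2 (or SGLT1); inhibition of sodium-dependent uptake of [14C]α-methyl-D-glucopyranoside measured; EC50 from at least two independent experiments, each in triplicate.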
# [2] = Cmax in Sprague-Dawley rat at 1.1 mg/kg, po; type: ADME, organism-based; parameters: dose 1.1 mg/kg, route oral; details: in vivo
# [3] = Elimination half life in Sprague-Dawley rat at 1.1 mg/kg, po; type: ADME, organism-based; details: in vivo, read-out: beta t1/2 (converted)
# [4] = Tmax in Sprague-Dawley rat at 1.1 mg/kg, po; type: ADME, organism-based; details: in vivo
# [5] = AUC (0 to infinity) in Sprague-Dawley rat at 1.1 mg/kg, po; type: ADME, organism-based; parameters: dose 1.1 mg/kg, time infinity, route oral; details: in vivo
# Method in brief: (§1)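 Rats got a single intravenous or oral dose, with 3 animals per route. Pharmacokinetic parameters were derived, including T1/2, clearance, Vss, Cmax, Tmax, AUC(0-inf) and oral bioavailability (F).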
# [6] = Oral bioavailability in Sprague-Dawley rat at 1.1 mg/kg; type: ADME, organism-based; details: in vivo
# [7] = Elimination half life in Sprague-Dawley rat at 1.1 mg/kg, iv; type: ADME, organism-based; details: in vivo, read-out: beta t1/2 (converted)
# [8] = Clearance in Sprague-Dawley rat at 1.1 mg/kg, iv; type: ADME, organism-based; details: in vivo
# [9] = Volume of distribution at steady state in Sprague-Dawley rat at 1.1 mg/kg, iv; type: ADME, organism-based; details: in vivo, read-out: Vdss
# [10] = AUC (0 to infinity) in Sprague-Dawley rat at 1.1 mg/kg, iv; type: ADME, organism-based; parameters: dose 1.1 mg/kg, route intravenous, time infinity; details: in vivo; method in brief: as §1
# [11] = Elimination half life in Sprague-Dawley rat at 1 mg/kg, iv; type: ADME, organism-based; details: in vivo, read-out: beta t1/2 (converted)
# [12] = Clearance in Sprague-Dawley rat at 1 mg/kg, iv; type: ADME, organism-based; details: in vivo
# [13] = Volume of distribution at steady state in Sprague-Dawley rat at 1 mg/kg, iv; type: ADME, organism-based; details: in vivo, read-out: Vdss
# [14] = AUC (0 to infinity) in Sprague-Dawley rat at 1 mg/kg, iv; type: ADME, organism-based; parameters: dose 1 mg/kg, time infinity, route intravenous; details: in vivo; method in brief: as §1
# [15] = Elimination half life in Sprague-Dawley rat at 1 mg/kg, po; type: ADME, organism-based; details: in vivo, read-out: beta t1/2 (converted)
# [16] = Cmax in Sprague-Dawley rat at 1 mg/kg, po; type: ADME, organism-based; parameters: dose 1 mg/kg, route oral; details: in vivo
# [17] = Tmax in Sprague-Dawley rat at 1 mg/kg, po; type: ADME, organism-based; details: in vivo
# [18] = AUC (0 to infinity) in Sprague-Dawley rat at 1 mg/kg, po; type: ADME, organism-based; parameters: dose 1 mg/kg, time infinity, route oral; details: in vivo; method in brief: as §1
# [19] = Oral bioavailability in Sprague-Dawley rat at 1 mg/kg; type: ADME, organism-based; details: in vivo
compound,measurement,setting,value
CCOc1ccc(Cc2cc([C@@H]3O[C@H](/C=N/NC4=NCCN4)[C@@H](O)[C@H](O)[C@H]3O)ccc2Cl)cc1,pEC50,[1],6.37
CCOc1ccc(Cc2cc([C@@H]3O[C@H](CNO)[C@@H](O)[C@H](O)[C@H]3O)ccc2Cl)cc1,pEC50,[1],7.02
CCOc1ccc(Cc2cc([C@@H]3O[C@H](/C=N/NC(C)=O)[C@@H](O)[C@H](O)[C@H]3O)ccc2Cl)cc1,pEC50,[1],6.40
CCOc1ccc(Cc2cc([C@@H]3O[C@H](CNNC(=O)c4ccco4)[C@@H](O)[C@H](O)[C@H]3O)ccc2Cl)cc1,pEC50,[1],6.82
CCOc1ccc(Cc2cc([C@@H]3O[C@H](/C=N/NCCO)[C@@H](O)[C@H](O)[C@H]3O)ccc2Cl)cc1,pEC50,[1],7.06
same,Cmax,[2],34.5 ng/mL
same,half-life,[3],1.2 h
same,Tmax,[4],0.7 h
same,AUC(0-inf),[5],73 ng·h/mL
same,bioavailability,[6],7.1%
same,half-life,[7],0.7 h
same,clearance,[8],17.6 mL/min/kg
same,Vd,[9],0.8 L/kg
same,AUC(0-inf),[10],1030 ng·h/mL
CCOc1ccc(Cc2cc([C@@H]3O[C@H](/C=N/NCc4ccccc4)[C@@H](O)[C@H](O)[C@H]3O)ccc2Cl)cc1,pEC50,[1],7.42
CCOc1ccc(Cc2cc([C@@H]3O[C@H](/C=N/OCC4CC4)[C@@H](O)[C@H](O)[C@H]3O)ccc2Cl)cc1,pEC50,[1],5.71
CCOc1ccc(Cc2cc([C@@H]3O[C@H](/C=N/NC(=O)c4ccc(Cl)cc4)[C@@H](O)[C@H](O)[C@H]3O)ccc2Cl)cc1,pEC50,[1],7.19
CCOc1ccc(Cc2cc([C@@H]3O[C@H](/C=N/OC)[C@@H](O)[C@H](O)[C@H]3O)ccc2Cl)cc1,pEC50,[1],7.04
same,half-life,[11],3 h
same,clearance,[12],12.6 mL/min/kg
same,Vd,[13],2.9 L/kg
same,AUC(0-inf),[14],1320 ng·h/mL
same,half-life,[15],2.5 h
same,Cmax,[16],116 ng/mL
same,Tmax,[17],1 h
same,AUC(0-inf),[18],540 ng·h/mL
same,bioavailability,[19],40.5%
CCOc1ccc(Cc2cc([C@@H]3O[C@H](/C=N/NC(=O)c4ccco4)[C@@H](O)[C@H](O)[C@H]3O)ccc2Cl)cc1,pEC50,[1],6.52
CCO/N=C/[C@H]1O[C@@H](c2ccc(Cl)c(Cc3ccc(OCC)cc3)c2)[C@H](O)[C@@H](O)[C@@H]1O,pEC50,[1],6.47
CCOc1ccc(Cc2cc([C@@H]3O[C@H](/C=N/Nc4ccc([N+](=O)[O-])cc4)[C@@H](O)[C@H](O)[C@H]3O)ccc2Cl)cc1,pEC50,[1],6.43
CCOc1ccc(Cc2cc([C@@H]3O[C@H](CNNc4ccc([N+](=O)[O-])cc4)[C@@H](O)[C@H](O)[C@H]3O)ccc2Cl)cc1,pEC50,[1],6.68
